This is an account of results in ChEMBL document CHEMBL1153870, “Synthesis of glycose carbamides and evaluation of the induction of erythroid differentiation of human erythroleukemic K562 cells” (Eur J Med Chem, 2009).

For orientation: IC50 means the concentration that gives 50% inhibition.

The structures appear in SMILES notation.

Test [1] relates to K562. As to the kind of experiment: Induction of erythroid differentiation in human K562 cells assessed as benzidine-positive cells at 0.5 mM after 6 days. The class given is functional. The essentials:
(§1)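 K562 cells were seeded at 30,000 cells/mL in medium with 10% FBS and antibiotics, then exposed to compounds at the indicated concentrations for a 6-day induction period. Hemoglobin-containing cells were scored by benzidine staining and expressed as % benzidine-positive cells. Values are mean ± SD of three independent experiments.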

Test [2] deals with K562. Description: Antiproliferative activity against human K562 cells. The format is functional, cell-based. The essentials: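 K562 cells were seeded at 30,000 cells/mL in medium with 10% FBS, penicillin and streptomycin. They were cultured with or without test compounds at the indicated concentrations. Cell number per mL was counted with a Coulter counter on different days after culture set-up.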

Test [3] relates to K562. As to the kind of experiment: Induction of erythroid differentiation in human K562 cells assessed as benzidine-positive cells after 6 days. The class given is functional. Also on record: concentration or dose not given beside the values. The essentials:
as §1

Test [4] relates to K562. As to the kind of experiment: Induction of erythroid differentiation in human K562 cells assessed as benzidine-positive cells at 20 mM after 6 days. The format is functional. The essentials:
as §1

The subject of test [5] is K562. As to the kind of experiment: Induction of erythroid differentiation in human K562 cells assessed as benzidine-positive cells at 0.75 mM after 6 days. The class given is functional. The essentials: (§2)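 Erythroid induction was measured with compound combined with a sub-optimal concentration of ara-C. K562 cells were seeded at 30,000 cells/mL in medium with 10% FBS and antibiotics and co-treated for 6 days. Read-out was % benzidine-positive (hemoglobin-containing) cells, given as mean ± SD of three independent experiments.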

Test [6] has as its system K562. As to the kind of experiment: Induction of erythroid differentiation in human K562 cells assessed as benzidine-positive cells at 8 mM after 6 days. The class given is functional. The essentials: as §2
The test system of test [7] is K562. Description: Induction of erythroid differentiation in human K562 cells assessed as benzidine-positive cells at 0.1 mM after 6 days. The format is functional. The essentials: as §1
The test system of test [8] is K562. Description: Induction of erythroid differentiation in human K562 cells assessed as benzidine-positive cells at 1 mM after 6 days. The class given is functional. The essentials: as §1
In test [9] the test system is K562. As to the kind of experiment: Induction of erythroid differentiation in human K562 cells assessed as benzidine-positive cells at 5 mM after 6 days. The class given is functional. The gist of the method: as §1
In test [10] the test system is K562. Description: Induction of erythroid differentiation in human K562 cells assessed as benzidine-positive cells at 500 mM after 6 days. The class given is functional. The settings on record: in the assay text read “500 nM” for “500 mM”. The gist of the method:
as §1

Take `CCCC(=O)N[C@@H]1[C@H]2OC(C)(C)O[C@H]2O[C@@H]1[C@H](O)CO`: the figures for the Activity with K562 [1] and in the test on K562 [3] were 35% and 20%, respectively. The IC50 in the test on K562 [2] is 500 µM.

`COc1ccc(C(=O)N[C@H]2[C@H]3OC(C)(C)O[C@H]3O[C@@H]2[C@H](O)CO)cc1` gave an IC50 in the test on K562 [2] of 2500 µM. For the same molecule, in the test with K562 [3], the Activity turned out to be 24%.

In the test on K562 [2], `CC#CC(=O)N[C@@H]1[C@H]2OC(C)(C)O[C@H]2O[C@@H]1[C@H]1COC(C)(C)O1` gave an IC50 of 500 µM. In the test on K562 [3], the Activity stood at 19%.

As for `CC(C)CC(=O)N[C@@H]1[C@H]2OC(C)(C)O[C@H]2O[C@@H]1[C@H](O)CO`, in the test with K562 [2], half-maximal inhibition (IC50) was put at 5000 µM. In addition, the Activity with K562 [3] turned out to be 25%.

On to `CCCCCC(=O)N[C@@H]1[C@H]2OC(C)(C)O[C@H]2O[C@@H]1[C@H](O)CO`, for which the IC50 with K562 [2] was found to be 10000 µM. Moreover, in the test on K562 [3], the Activity was determined as 28%.

Molecule `CC1(C)O[C@H]2O[C@H]([C@H]3COC(C)(C)O3)[C@@H](NC(=O)C3CCCC3)[C@H]2O1` returned an IC50 in the test on K562 [2] of 1000 µM. Moreover, in the test on K562 [3], the Activity is 21%.

In the case of `CC1(C)O[C@H]2O[C@H]([C@H](O)CO)[C@@H](NC(=O)C(C)(C)C)[C@H]2O1`, the values for the Activity in the test with K562 [4] and in the test on K562 [3] were 40% and 25%, respectively. Also, 20000 µM corresponded to half-maximal inhibition in the test with K562 [2] (IC50).

With `CC1(C)O[C@H]2O[C@H]([C@H]3COC(C)(C)O3)[C@@H](NC(=O)CCc3ccccc3)[C@H]2O1`, the Activity in the test with K562 [5] is 49%.

On to `COc1ccc(OC)c(CC(=O)N[C@H]2[C@H]3OC(C)(C)O[C@H]3O[C@@H]2[C@H]2COC(C)(C)O2)c1`, for which, in the test with K562 [1], the Activity is recorded as 50%.

For `CC(C)C(=O)N[C@H]1[C@H]2OC(C)(C)O[C@H]2O[C@@H]1[C@H](O)CO`, the Activity in the test with K562 [6] is recorded as 66%.

In the test on K562 [2], `CO[C@@H]1O[C@H](CNC(=O)C2CC2)[C@@H]2OC(C)(C)O[C@@H]2[C@H]1O` had an IC50 of 250 µM. In addition, the Activity with K562 [3] worked out at 27%.

Take `CCC(=O)N[C@@H]1[C@H]2OC(C)(C)O[C@H]2O[C@@H]1[C@H](O)CO`: in the test on K562 [2], the IC50 is 30000 µM. Moreover, the Activity in the test with K562 [3] amounted to 20%.

In the test with K562 [2], `CCCCC(=O)N[C@@H]1[C@H]2OC(C)(C)O[C@H]2O[C@@H]1[C@H](O)CO` came in with an IC50 of 5000 µM. Also, the Activity in the test on K562 [3] came out at 18%.

Molecule `CCC(=O)N[C@H]1[C@H]2OC(C)(C)O[C@H]2O[C@@H]1[C@H]1COC(C)(C)O1` displayed an IC50 in the test on K562 [2] of 7500 µM. In addition, in the test with K562 [3], the Activity came to 19%.

As to `CC(C)(C)CC(=O)N[C@@H]1[C@H]2OC(C)(C)O[C@H]2O[C@@H]1[C@H](O)CO`, the IC50 with K562 [2] turned out to be 5000 µM. In the test with K562 [3], the Activity stood at 15%.

As to `CCCC(=O)N[C@H]1[C@H]2OC(C)(C)O[C@H]2O[C@@H]1[C@H](O)CO`, the values for the Activity in the test with K562 [4] and in the test on K562 [3] were 40% and 20%, respectively. In addition, 20000 µM corresponded to half-maximal inhibition in the test on K562 [2] (IC50).

`CC1(C)O[C@H]2O[C@H]([C@H](O)CO)[C@@H](NC(=O)c3ccc(-c4ccccc4)cc3)[C@H]2O1`: the Activity in the test on K562 [7] stood at 33%.

Take `COc1cccc(CC(=O)N[C@H]2[C@H]3OC(C)(C)O[C@H]3O[C@@H]2[C@H]2COC(C)(C)O2)c1`: in the test with K562 [8], the Activity is listed as 43%.

As for `CC1(C)O[C@H]2O[C@H]([C@H](O)CO)[C@H](NC(=O)C(C)(C)C)[C@H]2O1`, the Activity with K562 [9] worked out at 68%.

Take `CCCC(=O)NC[C@H]1O[C@H](OC)[C@H](O)[C@H]2OC(C)(C)O[C@H]21`: 100 µM corresponded to half-maximal inhibition with K562 [2] (IC50). In the test on K562 [3], the Activity came to 18%.

In the test with K562 [2], `CCCC(=O)O` [BUTYRIC ACID] yielded an IC50 of 2000 µM. Further, the Activity with K562 [3] was 32.5%.

With `Nc1ccn([C@@H]2O[C@H](CO)[C@@H](O)[C@@H]2O)c(=O)n1` [CYTARABINE], the results for the Activity in the test on K562 [3] and in the test on K562 [10] were 78% and 22%, respectively.

As for `CO[C@H](C(=O)[C@@H](O)[C@@H](C)O)[C@@H]1Cc2cc3cc(O[C@H]4C[C@@H](O[C@@H]5C[C@@H](O)[C@H](O)[C@@H](C)O5)[C@H](O)[C@@H](C)O4)c(C)c(O)c3c(O)c2C(=O)[C@H]1O[C@H]1C[C@@H](O[C@@H]2C[C@@H](O)[C@@H](O[C@@H]3C[C@](C)(O)[C@H](O)[C@@H](C)O3)[C@@H](C)O2)[C@H](O)[C@@H](C)O1` [PLICAMYCIN], in the test on K562 [2], the IC50 amounted to 0.1 µM. In addition, the Activity with K562 [3] stood at 86%.

Take `CO[C@H]1C[C@@H]2CC[C@@H](C)[C@@](O)(O2)C(=O)C(=O)N2CCCC[C@H]2C(=O)O[C@H]([C@H](C)C[C@@H]2CC[C@@H](O)[C@H](OC)C2)CC(=O)[C@H](C)/C=C(\C)[C@@H](O)[C@@H](OC)C(=O)[C@H](C)C[C@H](C)/C=C/C=C/C=C/1C` [SIROLIMUS]: half-maximal inhibition in the test with K562 [2] (IC50) was put at 1000 µM. In addition, the Activity in the test on K562 [3] is on record as 75.5%.
